The source made the active and inactive calls. The rule behind the calls is not given here.
Assays:
CCRF-CEM [1] = assay: Antiviral activity against HIV2 assessed as inhibition of HIV2-induced cytopathicity in CEM cells; type: functional, cell-based
Procedure, shortened: (§1)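 CEM and MT-4 cell cultures infected with HIV-1 or HIV-2, with compounds diluted into culture medium from DMSO stocks. Antiviral activity is read at day 4 post-infection and reported as EC50.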

CCRF-CEM [2] = assay: Antiviral activity against HIV1 assessed as inhibition of HIV1-induced cytopathicity in CEM cells; type: functional, cell-based; settings: Homo sapiens; procedure, shortened: as §1
MT4 [3] = assay: Antiviral activity against HIV1 assessed as inhibition of HIV1-induced cytopathicity in MT4 cells; type: functional, cell-based; settings: Homo sapiens; procedure, shortened: as §1
MT4 [4] = assay: Antiproliferative activity against human MT4 cell line; type: functional
Procedure, shortened: (§2)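 Cytostatic assay: compounds made up as DMSO stocks and diluted in culture medium. CC50 is the concentration that inhibits MT-4 or CEM cell proliferation by 50%.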

CCRF-CEM [5] = assay: Antiproliferative activity against human CEM cell line; type: functional; procedure, shortened: as §2
[6] = biological target: Human immunodeficiency virus type 1 reverse transcriptase (Human immunodeficiency virus 1, UniProt Q72547); assay: Inhibition of recombinant HIV1 reverse transcriptase
MT4 [7] = assay: Antiviral activity against HIV2 assessed as inhibition of HIV2-induced cytopathicity in MT4 cells; type: functional, cell-based; procedure, shortened: as §1
Dipeptidyl peptidase 4 [8] = biological target: T1, Dipeptidyl peptidase 4 (Homo sapiens, UniProt P27487); assay: Conversion of prodrug to parent drug NAP-TSAO-T catalyzed by CD26 after 1 hr; type: ADME; set-up: concentration or dose not given beside the values
Dipeptidyl peptidase 4 [9] = biological target: T1, Dipeptidyl peptidase 4; assay: Conversion of prodrug to parent drug NAP-TSAO-T catalyzed by CD26 after 4 hrs; type: ADME; set-up: concentration or dose not given beside the values
Dipeptidyl peptidase 4 [10] = biological target: T1, Dipeptidyl peptidase 4; assay: Conversion of prodrug to parent drug NAP-TSAO-T catalyzed by CD26 after 24 hrs; type: ADME; set-up: concentration or dose not given beside the values

T1 sequence (P27487 whole entry): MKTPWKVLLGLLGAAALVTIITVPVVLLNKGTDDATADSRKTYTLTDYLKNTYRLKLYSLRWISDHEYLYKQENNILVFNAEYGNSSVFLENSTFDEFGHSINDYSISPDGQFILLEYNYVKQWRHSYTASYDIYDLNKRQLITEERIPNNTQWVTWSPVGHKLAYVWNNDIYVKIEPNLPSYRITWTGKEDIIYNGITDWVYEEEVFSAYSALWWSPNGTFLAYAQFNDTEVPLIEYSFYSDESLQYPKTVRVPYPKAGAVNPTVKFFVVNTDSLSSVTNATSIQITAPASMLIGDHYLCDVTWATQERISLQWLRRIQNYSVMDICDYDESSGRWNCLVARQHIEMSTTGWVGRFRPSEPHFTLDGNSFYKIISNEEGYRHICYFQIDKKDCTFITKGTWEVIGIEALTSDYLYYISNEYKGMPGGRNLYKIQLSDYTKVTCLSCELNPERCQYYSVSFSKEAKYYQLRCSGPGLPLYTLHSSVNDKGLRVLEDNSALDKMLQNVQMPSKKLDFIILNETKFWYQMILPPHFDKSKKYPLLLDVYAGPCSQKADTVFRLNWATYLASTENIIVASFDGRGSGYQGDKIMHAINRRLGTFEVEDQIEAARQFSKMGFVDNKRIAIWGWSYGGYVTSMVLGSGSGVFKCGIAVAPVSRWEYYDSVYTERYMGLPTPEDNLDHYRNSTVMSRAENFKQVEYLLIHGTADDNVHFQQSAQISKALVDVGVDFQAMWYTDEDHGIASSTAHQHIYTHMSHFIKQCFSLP

Row | SMILES | Activity (CCRF-CEM [1]) | EC50 (CCRF-CEM [2]) | EC50 (MT4 [3]) | CC50 (MT4 [4]) | CC50 (CCRF-CEM [5]) | IC50 [6] | Activity (MT4 [7]) | Activity (Dipeptidyl peptidase 4 [8]) | Activity (Dipeptidyl peptidase 4 [9]) | Activity (Dipeptidyl peptidase 4 [10])
1 | Cc1cn(C2OC(CO[Si](C)(C)C(C)(C)C)C3(OS(=O)(=O)C=C3N)C2O[Si](C)(C)C(C)(C)C)c(=O)n(CCCNC(=O)[C@@H](NC(=O)[C@@H]2CCCN2C(=O)[C@@H](N)C(C)C)C(C)C)c1=O (some centres undefined) | inactive | 0.07 µM | 0.22 µM | 11 µM | 11 µM | 4.4 µM | inactive |  |  | 
2 | Cc1cn(C2OC(CO[Si](C)(C)C(C)(C)C)C3(OS(=O)(=O)C=C3N)C2O[Si](C)(C)C(C)(C)C)c(=O)n(CCCNC(=O)[C@H](Cc2ccccc2)NC(=O)[C@@H](N)C(C)C)c1=O (some centres undefined) | inactive | 0.09 µM | 0.26 µM | 14 µM | 10 µM | 6.8 µM | inactive | 0% | 0% | 0%
3 | Cc1cn(C2OC(CO[Si](C)(C)C(C)(C)C)C3(OS(=O)(=O)C=C3N)C2O[Si](C)(C)C(C)(C)C)c(=O)n(CCCNC(=O)[C@@H]2[C@@H](O)[C@@H](O)CN2C(=O)[C@@H](N)C(C)C)c1=O (some centres undefined) | inactive | 0.35 µM | 0.77 µM | 46 µM | 51 µM | 4.8 µM | inactive | 0% | 0% | 0%
4 | Cc1cn(C2OC(CO[Si](C)(C)C(C)(C)C)C3(OS(=O)(=O)C=C3N)C2O[Si](C)(C)C(C)(C)C)c(=O)n(CCCNC(=O)[C@@H]2CCCN2C(=O)CN)c1=O (some centres undefined) | inactive | 0.2 µM | 0.39 µM | 13 µM | 51 µM | 13 µM | inactive | 5% | 20% | 58%
5 | Cc1cn(C2OC(CO[Si](C)(C)C(C)(C)C)C3(OS(=O)(=O)C=C3N)C2O[Si](C)(C)C(C)(C)C)c(=O)n(CCCNC(=O)[C@H]2CCCN2C(=O)[C@@H](N)C(C)C)c1=O (some centres undefined) | inactive | 0.09 µM | 0.49 µM | 22 µM | 11 µM | 22 µM | inactive | 0% | 2.2% | 4.2%
6 | Cc1cn(C2OC(CO[Si](C)(C)C(C)(C)C)C3(OS(=O)(=O)C=C3N)C2O[Si](C)(C)C(C)(C)C)c(=O)n(CCCNC(=O)[C@H](CC(C)C)NC(=O)[C@@H](N)C(C)C)c1=O (some centres undefined) | inactive | 0.19 µM | 0.21 µM | 13 µM | 11 µM | 4.6 µM | inactive | 0% | 0% | 0%
7 | Cc1cn(C2OC(CO[Si](C)(C)C(C)(C)C)C3(OS(=O)(=O)C=C3N)C2O[Si](C)(C)C(C)(C)C)c(=O)n(CCCNC(=O)CNC(=O)[C@@H](N)C(C)C)c1=O (some centres undefined) | inactive | 0.05 µM | 0.14 µM | 9.9 µM | 10 µM | 3.8 µM | inactive | 0% | 0% | 0%
8 | Cc1cn(C2OC(CO[Si](C)(C)C(C)(C)C)C3(OS(=O)(=O)C=C3N)C2O[Si](C)(C)C(C)(C)C)c(=O)n(CCCNC(=O)[C@H](C)NC(=O)[C@@H](N)C(C)C)c1=O (some centres undefined) | inactive | 0.08 µM | 0.23 µM | 22 µM | 11 µM | 5.4 µM | inactive | 0% | 6.5% | 35%
9 | Cc1cn(C2OC(CO[Si](C)(C)C(C)(C)C)C3(OS(=O)(=O)C=C3N)C2O[Si](C)(C)C(C)(C)C)c(=O)n(CCCNC(=O)[C@@H]2CCCN2C(=O)[C@@H](N)CC(N)=O)c1=O (some centres undefined) | inactive | 0.37 µM | 0.59 µM | 22 µM | 25 µM | 4 µM | inactive |  | 27% | 73%
10 | Cc1cn(C2OC(CO[Si](C)(C)C(C)(C)C)C3(OS(=O)(=O)C=C3N)C2O[Si](C)(C)C(C)(C)C)c(=O)n(CCCNC(=O)[C@@H]2CCCN2C(=O)[C@@H](N)CCCCN)c1=O (some centres undefined) | inactive | 0.16 µM |  | 87 µM | 47 µM | 4.7 µM | inactive |  | 85% | 99%
11 | Cc1cn(C2OC(CO[Si](C)(C)C(C)(C)C)C3(OS(=O)(=O)C=C3N)C2O[Si](C)(C)C(C)(C)C)c(=O)n(CCCNC(=O)[C@@H]2CCCN2C(=O)[C@@H](N)CC(=O)O)c1=O (some centres undefined) | inactive | 1.1 µM | 1.2 µM | 69 µM | ≥ 125 µM | 7.2 µM | inactive |  | 7.9% | 30%
12 | Cc1cn(C2OC(CO[Si](C)(C)C(C)(C)C)C3(OS(=O)(=O)C=C3N)C2O[Si](C)(C)C(C)(C)C)c(=O)n(CCCNC(=O)[C@@H](N)C(C)C)c1=O (some centres undefined) | inactive | 0.06 µM | 0.3 µM | 8.2 µM | 9.6 µM | 6.7 µM | inactive |  |  | 
13 | Cc1cn(C2OC(CO[Si](C)(C)C(C)(C)C)C3(OS(=O)(=O)C=C3N)C2O[Si](C)(C)C(C)(C)C)c(=O)n(CCCNC(=O)[C@@H]2CCCN2C(=O)[C@@H](N)CCC(=O)O)c1=O (some centres undefined) | inactive | 0.26 µM | 0.49 µM | 64 µM | 30 µM |  | inactive |  | 48% | 92%
14 | Cc1cn([C@@H]2O[C@H](CO[Si](C)(C)C(C)(C)C)[C@@]3(OS(=O)(=O)C=C3N)[C@H]2O[Si](C)(C)C(C)(C)C)c(=O)n(CCCN)c1=O | inactive | 0.14 µM | 0.52 µM | 14 µM | 12 µM |  | inactive |  |  | 
15 | Cc1cn(C2OC(CO[Si](C)(C)C(C)(C)C)C3(OS(=O)(=O)C=C3N)C2O[Si](C)(C)C(C)(C)C)c(=O)n(CCCNC(=O)[C@@H]2C[C@@H](OCc3ccccc3)CN2C(=O)[C@@H](N)C(C)C)c1=O (some centres undefined) | inactive | 0.09 µM | 0.27 µM | 2 µM | 2.1 µM | 28 µM | inactive |  | 0% | 0%
16 | Cc1cn(C2OC(CO[Si](C)(C)C(C)(C)C)C3(OS(=O)(=O)C=C3N)C2O[Si](C)(C)C(C)(C)C)c(=O)n(CCCNC(=O)[C@@H]2CCCN2C(=O)[C@@H](N)Cc2ccccc2)c1=O (some centres undefined) | inactive | 0.1 µM | 0.2 µM | 19 µM | 14 µM |  | inactive |  | 37% | 58%
17 | Cc1cn(C2OC(CO[Si](C)(C)C(C)(C)C)C3(OS(=O)(=O)C=C3N)C2O[Si](C)(C)C(C)(C)C)c(=O)n(CCCNC(=O)[C@@H]2CCCN2C(=O)[C@H](C)N)c1=O (some centres undefined) | inactive | 0.42 µM | 0.3 µM | 20 µM | 19 µM |  | inactive |  | 81% | 88%

Source: ChEMBL document CHEMBL1146037, “Design and discovery of a novel dipeptidyl-peptidase IV (CD26)-based prodrug approach” (J Med Chem, 2006)
